# PRMT1 inh = blocks human protein arginine methyltransferase 1. Q99873. recombinant PRMT1, activity-based probe fluorescence polarization. inhibition, % at 2.79 µM. 1.3% of 370,000 active. AID 652257;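 active = inhibition above about 21% made by adding two undisclosed values, limit read from the data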
# TCR-CD3 inh = human TCR-CD3 binding inhibition; AID 651800; TAMRA-labeled TCR probe fluorescence, biochemical; inhibition, % at 9.4 µM; 0.37% of 360,000 active;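 note: recombinant mutant TCR 2C K166C tagged with TAMRA read by polarization; 0% = receptor in buffer alone and 100% = receptor with positive control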
# HTRA1 inhibitor = blocks human HTRA1 serine peptidase. 0.5% of 340,000 active. Q92743. recombinant HTRA1, FP-rhodamine activity-based probe, fluorescence polarization. inhibition, % at 5.96 µM; in the data active = inhibition above about 36%;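 note: 0% = enzyme with DMSO and 100% = wells lacking enzyme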
# Target sequence (Q92743 whole entry, looked up): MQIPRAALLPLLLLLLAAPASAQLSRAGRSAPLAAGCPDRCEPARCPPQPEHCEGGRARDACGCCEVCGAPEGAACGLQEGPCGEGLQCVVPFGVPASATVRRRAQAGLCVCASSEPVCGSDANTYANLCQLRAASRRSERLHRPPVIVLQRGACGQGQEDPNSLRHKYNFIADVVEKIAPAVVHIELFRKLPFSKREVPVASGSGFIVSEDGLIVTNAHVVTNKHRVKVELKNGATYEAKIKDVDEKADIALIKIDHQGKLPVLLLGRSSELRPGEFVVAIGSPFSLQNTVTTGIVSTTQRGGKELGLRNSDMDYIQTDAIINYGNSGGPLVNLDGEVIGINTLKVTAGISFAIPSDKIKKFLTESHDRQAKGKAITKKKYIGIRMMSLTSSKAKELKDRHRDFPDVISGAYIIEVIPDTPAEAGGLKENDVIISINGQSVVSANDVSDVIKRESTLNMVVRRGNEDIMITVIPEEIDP
# mABHD4 FP = ABHD4 (mouse) inhibition, primary FP screen; Q8VD66; purified mABHD4, FP-Rh probe fluorescence polarization; inhibition, % at 8.92 µM; 0.54% of 370,000 active;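 active = inhibition exceeding the mean over every tested compound plus 3 SD, cut at about 30% in these data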;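 note: 0% = plate median of compound wells and 100% = S159A mutant with DMSO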
#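 System: mouse ABHD4 enzyme, wild type / Medium: HEPES pH 7.0, NaCl, Pluronic buffer / Reagent: FP-Rh activity-based fluorescent probe / Control set: S159A mutant high control, sample median low control / Detection: fluorescence polarization with parallel and perpendicular emission, 525/598 nm / Schedule: 45 min + 60 min at 25 °C / Compound dosing: 8.92 µM, single dose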
# SIAE primary = inhibitors of human sialic acid acetylesterase SIAE; Q9HAT2; SIAE FP-Rh probe binding, fluorescence polarization; inhibition, % at 9.66 µM; 0.69% of 370,000 active; AID 1053197;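 active = inhibition above a cutoff: mean of compounds within the control limits plus 3 SD of those, cut at about 17% in these data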;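 note: 0% = plate median of compound wells and 100% = probe without SIAE protein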
# HTRA1 conf = confirmation of human HTRA1 inhibitors. recombinant HTRA1, FP-rhodamine activity-based probe, fluorescence polarization. AID 540248. shares compounds with HTRA1 inhibitor. inhibition, % at 5.96 µM. 66% of 1,600 active;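 active = mean inhibition over three repeats above a set limit taken from the earlier primary screen, cut at about 37% in these data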;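 note: 0% = HTRA1 with DMSO and 100% = wells lacking HTRA1; inhibitors block probe binding so polarization drops and inhibition rises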
# BSA probe FL = interferes with TAMRA-BSA probe, flagging TCR-CD3 hits. 10% of 1,200 active. shares compounds with TCR-CD3 inh. TAMRA-labeled BSA probe fluorescence counterscreen. AID 652035. inhibition, % at 9.4 µM; in the data active = inhibition above about 23%;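 note: 0% = buffer low control and 100% = reference high control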
# TCR-CD3 inh conf = TCR-CD3 interaction inhibition, confirmation | shares compounds with TCR-CD3 inh | TAMRA-labeled TCR probe fluorescence binding assay | inhibition, % at 9.4 µM | 48% of 1,200 active
# PRMT1 inh conf = confirmation of human PRMT1 inhibitors | shares compounds with PRMT1 inh | recombinant His-PRMT1, activity-based probe fluorescence polarization | inhibition, % at 2.79 µM | 42% of 3,300 active | AID 687036;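 active = mean inhibition across replicates above the hit cutoff derived for the earlier primary screen, cut at about 22% in these data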
# mABHD4 conf = confirmation of mouse ABHD4 inhibitors | shares compounds with mABHD4 FP | purified mABHD4, FP-Rh probe fluorescence polarization | inhibition, % at 8.92 µM | 55% of 1,800 active | AID 720658;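 active = mean inhibition across replicates above the hit cutoff set in the primary screen, cut at about 30% in these data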;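 note: 0% = wild-type ABHD4 with DMSO and 100% = catalytically dead S159A mutant with DMSO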
# SIAE inh conf = human SIAE inhibition, confirmation; shares compounds with SIAE primary; SIAE FP-Rh activity-based probe, fluorescence polarization; inhibition, % at 9.66 µM; 13% of 2,300 active;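 active = mean inhibition of the replicates above the hit cutoff set in the primary screen, cut at about 17% in these data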;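 note: 0% = SIAE with DMSO and probe and 100% = probe without SIAE; inhibitors lower polarization as more probe stays unbound to SIAE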
# * = called active by the depositor; x = not tested or not shown. Shown are actives, neighbours in structure and some others; about 2.6% of the full set was active somewhere. Cut-off read from the data, not from the text of the source, unless noted: active = inhibition above about 19%; inactive = the rest.
SMILES,PRMT1 inh,TCR-CD3 inh,HTRA1 inhibitor,mABHD4 FP,SIAE primary,HTRA1 conf,SIAE inh conf,others
O=C(NCc1ccc2c(c1)OCO2)c1ccco1,-4,3,-8,3,10,x,x,
O=C(O)CCCNc1cc(N2CCN(C(=O)c3ccco3)CC2)c2noc3c2c1C(=O)c1ccccc1-3,19,79*,52*,66*,62*,47*,33*,mABHD4 conf=43*
COCc1cc(N2CCN(C(=O)OC(C)(C)C)C[C@@H]2C)ccc1N1CCS(=O)(=O)CC1,-4,4,x,-4,-3,x,x,
COC(=O)C1=CC(=O)N2CCN=C2S1,0,-2,x,7,7,x,x,
O=C(CSc1nc2ccccc2o1)c1cc2ccccc2oc1=O,10,-3,-4,19,2,x,x,
COc1cc(/C=C2\SC(=O)N(CCNC(=O)c3c(C)noc3C)C2=O)cc(OC)c1OC,3,-5,1,1,2,x,x,
CN(C(=O)c1ccc(NC(=O)Cc2cccc(NC(=O)C3CCN(C(=O)C4CCCCC4)CC3)c2)cc1)C1CCCC1,0,-3,-15,4,2,x,x,
COc1ccc2c3c(cccc13)C(=O)CC2,145*,57*,141*,87*,73*,3,3,BSA probe FL=14;TCR-CD3 inh conf=7;PRMT1 inh conf=81*;mABHD4 conf=5
CCOC1=C2CN(S(=O)(=O)c3ccccc3)[C@@H](c3ccccc3)C[C@H]2[C@H]2C(=O)N(c3ccccc3)C(=O)[C@H]2C1,1,4,x,6,-6,x,x,
O=C1/C(=C\c2ccc(O)c(O)c2)C(c2ccccc2)=NN1c1ccccc1,9,4,58*,28,28*,97*,11,
CN(/N=C/c1ccc(O)cc1O)c1ncc(C(F)(F)F)cc1Cl,0,-5,56*,7,19*,89*,2,
CC(=O)NC(c1ccccc1)c1cc(Cl)c2cccnc2c1O (stereo unspecified),-5,-11,70*,13,20*,72*,17*,
CCC(=O)NC(c1ccc(Cl)cc1Cl)c1ccc2cccnc2c1O (stereo unspecified),-4,3,74*,19,19*,73*,15,
COc1ccc(C(=O)c2[nH]c(N)c(C(=O)NCCc3c[nH]c4ccccc34)c2-c2ccccc2C(F)(F)F)cc1,2,-8,x,-4,2,x,x,
O=C(COC(=O)[C@H](Cc1ccccc1)NC(=O)c1ccco1)Nc1ccccc1OC(F)F,4,-3,-6,-12,4,x,x,
CC1(C)OC(C)(C)/C(=C/Nc2ccc(O)cc2)C1=O,18,33*,63*,62*,33*,21,9,BSA probe FL=9;TCR-CD3 inh conf=14;mABHD4 conf=25
CC(C)C[C@@H]1NC(=O)[C@@H]2CSCCS(=O)(=O)N2C1=O,-2,0,x,-2,4,x,x,
COc1ccc(CNc2cccc3[nH]c(C(F)(F)F)nc23)cc1OC,1,3,40*,-2,19*,12,4,
CC(=O)NC(c1ccc(Cl)cc1)c1ccc2cccnc2c1O (stereo unspecified),0,-2,46*,13,17*,79*,10,
O=C(N/N=C/c1cc(Br)c(O)c(Br)c1)c1cc2c(ccc3ccccc32)o1,11,15,46*,11,57*,49*,26*,
CCCCn1c(=O)[nH]c2nc3cc(N)ccc3nc2c1=O,149*,21*,42*,68*,31*,37*,10,PRMT1 inh conf=143*;mABHD4 conf=44*
CN(C(=S)Nc1ccc(Oc2ccccc2)cc1)c1ccc(O)cc1,11,2,45*,35*,21*,-13,-3,mABHD4 conf=6
COc1ccc(C(NC(C)=O)c2cc(Cl)c3cccnc3c2O)cc1 (stereo unspecified),-4,-4,70*,7,19*,80*,20*,
CC1=NN(c2ccccc2)C(=O)/C1=C/C=C/c1ccccc1,-2,1,3,17,9,x,x,
Cc1cc2cc(CNS(=O)(=O)c3ccccc3)ccc2n1C,0,50*,51*,37*,17*,25,0,BSA probe FL=7;TCR-CD3 inh conf=19;mABHD4 conf=4
SMILES,PRMT1 inh,TCR-CD3 inh,HTRA1 inhibitor,mABHD4 FP,SIAE primary,HTRA1 conf,SIAE inh conf,others
COc1cccc(NC(=O)CSc2nnc(-c3ccco3)c(-c3ccco3)n2)c1,47*,20*,39*,46*,20*,-6,4,mABHD4 conf=25
CCOC(=O)c1sc(N=NC2=C(O)CCCC2=O)c(C(=O)OCC)c1C,6,4,48*,52*,22*,38*,0,mABHD4 conf=34*
COc1ccc2[nH]cc(CC(=O)O)c2c1,8,-6,2,-4,6,x,x,
O=C1CC(Sc2ccc(Cl)cc2)C(=O)N1Cc1ccncc1 (stereo unspecified),18,-8,15,1,6,x,x,
COc1cc(OC)c(C2Nc3cccc4cccc(c34)N2)c(OC)c1,21,-3,52*,50*,21*,19,7,mABHD4 conf=36*
COc1ccc(NC(=O)COC(=O)CCC2CCCC2)c(OC)c1,1,-1,-12,-2,-3,x,x,
CCOC(=O)C1=CCN(S(=O)(=O)c2ccc(Cl)cc2)C1c1ccccc1 (stereo unspecified),-6,5,x,-10,-2,x,x,
Cc1cc(C)c(S(=O)(=O)Nc2cccc(C(=O)O)c2)cc1S(=O)(=O)Nc1cccc(C(=O)O)c1,-3,5,9,2,3,x,x,
CN(C(=O)CSc1nnc(-c2ccc(OC(F)F)cc2)n1N)C1CCS(=O)(=O)C1 (stereo unspecified),-5,-2,-2,3,-8,x,x,
CC(=O)c1cccc(OCC(=O)NC2CCCCCC2)c1,5,1,3,-3,0,x,x,
CC(=O)NC(c1ccc(N(C)C)cc1)c1cc(Cl)c2cccnc2c1O (stereo unspecified),-1,1,65*,30*,23*,82*,24*,mABHD4 conf=33*
CCn1c(SCC(N)=O)nc2cc(S(=O)(=O)N3CCOCC3)ccc21,-6,10,-3,-1,-7,x,x,
Cc1ccccc1NC(=S)NCc1ccc2c(c1)cc(C)n2C,8,6,0,16,11,x,x,
O=S(=O)(CCSc1nc2ccccc2o1)c1nc2ccccc2s1,-2,5,-16,2,3,x,x,
